# Source: PubChem BioAssay (several laboratories)
# Most compounds without a hit are left out; they make up all but 2.7% or so of the library.
# RAM network inh: yeast RAM network inhibition; S. cerevisiae dse1pr::URA3 reporter, 5-FOA growth OD615, 2 d; analog-sensitive cbk1-as2 kinase mutant strain; inhibition, % at 50 µM; actives 1.8% (n = 190,000);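 active = inhibition above a set limit, 3 SD over mean compound inhibition, cut at about 8.4% in these data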;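 note: 0% = DMSO-only wells with no growth and 100% = 10 µM 1-NA-PP1 full growth; inhibition rescues growth on 5-FOA so higher OD means more RAM inhibition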
# Yeast life ext: yeast lifespan extension; inhibition of the nicotinamide effect, % at 10 µM; actives 0.68% (n = 130,000); AID 775; S. cerevisiae growth with nicotinamide, OD615; deaD strain in restrictive glucose medium;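 active = inhibition above a set limit, placed 3 SD over the median of all compounds, cut at about 26% in these data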;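 note: 0% = nicotinamide-treated wells and 100% = cells grown without nicotinamide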
#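 Test system – modified budding yeast, DeaD strain · Compound – single dose 10 µM compound, 0.25% DMSO · Times – culture preincubation 4 h, compound exposure 48 h, both 30 °C · Detection – optical density (absorbance) at 615 nm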
# Yeast growth inh: yeast BB579 growth reduction in restrictive medium; inhibition, % at 10 µM; actives 0.51% (n = 140,000); S. cerevisiae BB579 growth, OD615, 48 h;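 active = inhibition above a set limit, 3 SD over the mean compound inhibition, cut at about 44% in these data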
#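 System: DeaD yeast strain BB579; buffer or medium: CSMM-D dextrose restrictive medium; technique: OD at 615 nm; schedule: 4 h cell preincubation, 48 h compound exposure, 30 °C humidified; doses: single 10 µM dose; controls: amphotericin B 10 µg/mL, positive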
# sdo1 growth: sdo1-depleted yeast growth rescue; S. cerevisiae sdo1-depleted JHY4D growth rescue, OD600 30 h; hits give high values; pdr5 snq2 efflux-pump mutant strain; z-score at 10 µM; actives 0.21% (n = 140,000);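 active = z-score above 3 at both the 24 hr and the 30 hr optical density reads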;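 note: z-score against mean and SD of all compound wells on the same plate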
# Numbers without * were called inactive; . = not tested or not shown; [ ] = dose if it differs, or a comment.
SMILES,RAM network inh,Yeast life ext,Yeast growth inh,sdo1 growth
COc1ccc([N+](=O)[O-])cc1N=Cc1c(O)n(CCc2ccccc2)c(=O)n(C(C)C)c1=O,11*,-2,-36,-0.04
Cc1cc(C)cc(N2C(=O)NC(=O)/C(=C\c3cccn3-c3ccccc3)C2=O)c1,9.8*,25,-56,-0.73
CCn1c(O)c(/C(C)=N/N2CCCCC2c2cccnc2)c(=O)[nH]c1=S (configuration not stated),1,2,-6,0.23
O=C(c1ccccc1F)c1cn(Cc2ccccc2)c2ccccc12,11*,-10,-30,-0.5
Oc1c(Br)cc(Br)cc1CN1CCN(Cc2ccccc2)CC1,-1,-11,-22,-0.87
Cc1ccc(CN2C3CCCC2CC(NC(=O)Nc2cccc(F)c2)C3)cc1 (configuration not stated),0,.,.,.
O=P(NCc1ccccc1)(Oc1ccccc1)Oc1ccccc1,1,27*,-7,-1.3
CC(=O)c1ccc2c(c1)C1C(Cl)C(Sc3ccccc3[N+](=O)[O-])CC1C(C(=O)O)N2 (configuration not stated),11*,0,-1,1.5
CSc1ccc(C(=O)C2CCCN(CCCn3cccn3)C2)cc1 (configuration not stated),1,.,.,.
CCOC(=O)c1nsnc1NCCCl,0,.,.,.
O=C1NC(=O)N(c2cccc(Cl)c2)C(=O)/C1=C\c1ccc(Sc2nc3ccccc3[nH]2)o1,3,0,-3,0.25
Oc1c(Br)cc(Br)cc1Oc1ccc(Br)cc1Br,7,-5,83*,-1.5
CCOC(=O)C1(CCCc2ccccc2)CCN(C2CCC2)CC1,0,.,.,.
Cc1ccc(OCC(=O)Nc2ccc(Cl)cc2C(=O)c2ccccc2)cc1,9.4*,-1,-11,-0.14
C[C@]12CC[C@@H](O)C[C@@H]1CC[C@@H]1[C@@H]2CC[C@]2(C)[C@@H](O)CC[C@@H]12,4,29*,-45,-1.4
CCOC(=O)c1c(-n2c(C)cc(C=C3C(=O)NC(=S)NC3=O)c2C)sc2c1CCCC2,11*,39,-71,-2.1
Fc1ccc(C2=CCN(C(c3ccc(Cl)cc3)c3nnnn3Cc3ccccc3)CC2)cc1 (configuration not stated),7,7,-45,-0.6
CCn1nc(-c2cccs2)nc2c(=O)n(C)c(=O)nc1-2,0,-15,100*,-2.6
Cc1ccc(-c2nc3ccc(Cl)cc3n2OC(=O)N(C)C)cc1,4,92*,-44,-1.9
Cc1ccnc(-n2c(C)cc(C=C3C(=O)N(C)C(=S)N(C)C3=O)c2C)c1,1,30*,-29,0.1
O=C1NC(=O)N(c2ccccc2)C(=O)/C1=C/c1ccc(Sc2ccccc2)o1,8,32*,12,-0.95[9 µM]
CCCCn1c(=O)c(C(=O)Nc2cnccn2)c(O)c2ccccc21,-1,80*,-36,-0.92
COc1ccc(OC)c2c1CCC1NCCOC21 (configuration not stated),1,2,-28,-0.81
CCOC(=O)C1=C(NC(=S)NC(=O)c2ccccc2)c2ccccc2CC12CCCC2,5,-2,-22,0.59
COc1cc(/C=C/[N+](=O)[O-])ccc1O,-1,35*,25,-1.2
SMILES,RAM network inh,Yeast life ext,Yeast growth inh,sdo1 growth
COc1ccc(N2C(=O)NC(=O)/C(=C\c3ccc([N+](=O)[O-])s3)C2=O)cc1,-1,.,.,.
CCCCn1c(NS(=O)(=O)c2ccc(C)cc2)c(C(=O)OCC)c2nc3ccccc3nc21,-1,93*,-75,-1.2
Fc1ccc(Cn2nnnc2C(c2ccc(Cl)cc2)N2CC=C(c3ccc(F)cc3)CC2)cc1 (configuration not stated),10*,1,-5,-0.1
CC(C)CCn1c(=O)c(C(=O)Nc2ccccc2S(N)(=O)=O)c(O)c2ccccc21,4,-14,-29,-1.6
C#CC[N+]1(C)C2CCC1CC(O)C2 (configuration not stated),2,.,.,.
COC(=O)C(O)(c1ccc(NC(=S)NC(=O)c2ccc(Cl)cc2Cl)c(C)c1)C(F)(F)F (configuration not stated),9.3*,0,23,-1.9
O=C1NC(=S)NC(=O)C1=Cc1cccn1-c1ccc(O)cc1,8,.,.,.
CC1CN(c2ccc([N+](=O)[O-])cc2Cl)CCN1 (configuration not stated),0,.,.,.
Cc1ccc(N2C(=O)NC(=O)/C(=C\c3cc(C)n(-c4sc5c(c4C#N)CCCC5)c3C)C2=O)cc1,4,-1,-48,-1.6
